Screens as filed in PubChem.
KCNK9 block – human KCNK9 channel inhibition; AID 488922; Q9NPC2; B-score at 10 µM; HEK293 KCNK9, FluxOR thallium flux fluorescence; stronger effect = lower value; 1.2% of 310,000 active;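 active = ratio B-score over 3 SD below the library mean, with starting fluorescence within 5 SD of its mean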;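 note: negative B-score means less thallium flux so channel inhibition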
KCNQ1 act – potentiators or activators of human KCNQ1 potassium channel; CHO-K1 KCNQ1, thallium flux FluxOR fluorescence; stronger effect = higher value; P51787; AID 2648; 0.35% of 310,000 active; B-score at 10 µM;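 active = fluorescence ratio B-score, a plate-corrected score, at least three library SD, with initial intensity B-score within 5 SD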
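Schedule – 37 °C overnight plating, 90-min dark dye load, 20-min compound pretreatment · System – stable KCNQ1 CHO-K1 line · Probe or stimulus – thallium- and potassium-containing depolarizing buffer · Measured by – kinetic FluxOR fluorescence, 10 s baseline plus 110 s post-stimulus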
KCC2 mod – modulators of human KCC2 chloride dependent transport; Q9H2X9; 2.2% of 190,000 active; B-score of Tl+ flux slope (higher = more flux/activation; lower = inhibition) at 10 µM; KCC2 cells, thallium flux FluoZin-2 fluorescence;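 active = thallium flux slope and its plate-corrected score both differing from the plate sample mean at a set confidence after two filtering rounds, in either direction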;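 note: slope of fluorescence scaled to starting intensity during 10 to 20 s after thallium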
hERG protect – shields human hERG channel from block by proarrhythmic agents | 0.51% of 310,000 active | CHO-hERG, FluxOR thallium flux, dofetilide IC70 present | Q12809 | activation (rescue from dofetilide block), less the hit threshold, % at 10 µM;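 active = activation above the mean of controls blocked by dofetilide plus 5 SD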;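 note: thallium influx through hERG after potassium depolarization seen as dye fluorescence rise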
Target sequence (Q12809 whole entry, looked up): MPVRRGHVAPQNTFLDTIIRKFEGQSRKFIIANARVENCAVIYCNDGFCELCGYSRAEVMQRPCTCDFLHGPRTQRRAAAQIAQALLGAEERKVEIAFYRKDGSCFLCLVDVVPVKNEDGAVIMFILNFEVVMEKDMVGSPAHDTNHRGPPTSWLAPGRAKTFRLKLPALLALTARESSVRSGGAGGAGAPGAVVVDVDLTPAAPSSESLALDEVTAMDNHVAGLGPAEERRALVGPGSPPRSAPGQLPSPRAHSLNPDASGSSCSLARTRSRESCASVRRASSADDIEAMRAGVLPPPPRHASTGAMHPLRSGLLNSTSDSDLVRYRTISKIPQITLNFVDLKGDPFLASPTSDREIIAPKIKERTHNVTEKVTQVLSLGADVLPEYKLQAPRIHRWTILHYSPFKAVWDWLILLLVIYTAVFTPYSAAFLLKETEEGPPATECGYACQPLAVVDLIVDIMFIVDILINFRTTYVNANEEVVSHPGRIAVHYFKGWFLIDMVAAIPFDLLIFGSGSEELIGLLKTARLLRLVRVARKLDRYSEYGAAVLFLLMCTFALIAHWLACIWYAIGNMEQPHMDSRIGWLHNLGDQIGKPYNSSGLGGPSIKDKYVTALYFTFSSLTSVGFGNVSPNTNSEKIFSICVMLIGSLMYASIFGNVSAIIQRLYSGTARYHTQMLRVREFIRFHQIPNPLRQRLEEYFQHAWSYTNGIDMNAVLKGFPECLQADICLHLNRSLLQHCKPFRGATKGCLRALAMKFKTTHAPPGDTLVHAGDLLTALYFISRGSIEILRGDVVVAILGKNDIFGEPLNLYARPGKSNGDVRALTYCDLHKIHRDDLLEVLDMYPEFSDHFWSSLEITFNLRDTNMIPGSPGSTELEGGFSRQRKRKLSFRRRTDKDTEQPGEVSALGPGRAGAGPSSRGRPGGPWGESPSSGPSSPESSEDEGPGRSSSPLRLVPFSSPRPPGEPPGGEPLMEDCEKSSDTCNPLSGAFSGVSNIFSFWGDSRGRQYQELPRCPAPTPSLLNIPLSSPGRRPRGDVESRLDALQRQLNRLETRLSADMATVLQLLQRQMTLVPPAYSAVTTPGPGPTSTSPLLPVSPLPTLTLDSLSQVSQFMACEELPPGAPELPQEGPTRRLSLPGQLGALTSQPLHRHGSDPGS
KCNK3 inh – human KCNK3 channel inhibition, primary screen; B-score at 10 µM; 0.84% of 340,000 active; CHO-KCNK3 thallium flux, FluxOR fluorescence; stronger effect = lower value;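 active = B-score under library mean minus 4 SD, starting fluorescence ratio at most library mean plus 5 SD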;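 note: more negative B-score means stronger inhibition of thallium flux through KCNK3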
KCNQ1 block – human KCNQ1 channel inhibition | P51787 | CHO-K1 KCNQ1, FluxOR thallium flux fluorescence; stronger effect = higher value | B-score at 10 µM | 1.3% of 310,000 active;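 active = compounds whose thallium flux B-score, printed positive for inhibition, exceeds three library SD while starting fluorescence stays within three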;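 note: channel opened by potassium depolarization with thallium stimulus after 20 min compound exposure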
KCNQ1 inh valid – reconfirmed blocker of the human KCNQ1 potassium channel; AID 588353; shares compounds with KCNQ1 block; inhibition, % at 10 µM; 93% of 1,600 active; KCNQ1 cell line, FluxOR thallium flux fluorescence;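 active = primary screen active, with duplicate mean exceeding buffer control mean plus 3 SD of buffer wells, cut at about 28% in these data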;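 note: 0% = buffer control ratio and 100% = XE991 inhibitor control ratio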
CHO Tl flux – counter-screen for KCNQ1 inhibitors: effect in parental CHO cells; parental CHO-K1, FluxOR thallium flux fluorescence ratio; stronger effect = lower value; zero means no signal rise above baseline; fluorescence ratio (Tl flux) at 10 µM; shares compounds with KCNQ1 block; 21% of 1,600 active;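 active = mean of duplicate thallium-flux fluorescence ratios in parental host cells more than 5 SD below the buffer control mean, cut at about 0.38 in these data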;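 note: ratio is peak minus minimum fluorescence divided by baseline fluorescence; actives read low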
KCNQ2 inh – rat KCNQ2 inhibition in KCNQ1 inhibitor specificity screen. shares compounds with KCNQ1 block. KCNQ2 cells, FluxOR thallium flux fluorescence. inhibition, % at 10 µM. 71% of 1,600 active;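 active = mean percent inhibition of the KCNQ2 thallium signal more than 5 SD above the buffer-only control wells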;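 note: KCNQ2 expressed in CHO cells; 0% = buffer control wells and 100% = XE-991 inhibitor control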
KCNQ1-KCNE1 inh – human KCNQ1/KCNE1 inhibition in KCNQ1 specificity screen; shares compounds with KCNQ1 block; KCNQ1/KCNE1 cells, FluxOR thallium flux fluorescence; inhibition, % at 10 µM; 77% of 1,600 active; AID 652147;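 active = mean percent inhibition of duplicate wells above the buffer-only control mean plus 3 SD of those controls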;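 note: 0% = buffer only wells and 100% = XE-991 inhibitor control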
Numbers without * were called inactive; i = inactive; / = no result given. Compounds with a hit are over-represented: about 4.1% of the library has one in this group of screens.

SMILES	KCNK9 block	KCNQ1 act	KCC2 mod	hERG protect	KCNK3 inh	KCNQ1 block	KCNQ1 inh valid	CHO Tl flux	KCNQ2 inh	KCNQ1-KCNE1 inh
O=c1c2ccccc2[nH]c(=S)n1CCCN1CCN(C2CCCCC2)CC1	/	/	2.3	/	i	/	/	/	/	/
C=CCn1c(=O)[nH]c2nc3cc(N=CN(C)C)c(C)cc3nc2c1=O	i	i	i	-20	i	8*	102*	0.28*	i	152%*
O=C(CCl)NC1CCCc2ccccc21 (configuration not stated)	i	i	0.09	0	i	i	/	/	/	/
COc1cccc(NC(=S)NCc2ccc(F)cc2)c1	i	i	/	-1	i	i	/	/	/	/
COc1ccc(-c2csc3ncnc(N4CCN(c5ccccc5O)CC4)c23)cc1	i	i	/	-9	i	8*	0	0.41	110%*	i
O=C(Nc1ccc(F)cc1)c1cc(-c2ccccn2)nc2c(Cl)cccc12	i	i	/	-9	i	i	/	/	/	/
CCSc1ncnc2sc3c(c12)CCC3	i	i	0.93	-8	i	i	/	/	/	/
CN(C)C=Nc1c(Br)cc(Br)c2nonc12	i	i	i	-12	i	7*	174*	0.21*	i	i
Cc1ccc(S(=O)(=O)N2CCN(c3ncnc4scc(-c5ccc(F)cc5)c34)CC2)cc1	i	i	/	-18	i	8*	72*	0.47	81%*	i
Cc1ccc(OCCC(=O)O)cc1	i	i	0.5	-6	i	i	/	/	/	/
O=C(CCN1CCc2ccccc2C1)c1ccc2c(c1)OCCO2	i	i	0.39	-24	i	7*	44*	0.38*	70%*	83%*
Clc1cccc(Cl)c1/C=C/c1nc2ccccc2[nH]1	i	i	-3.4	-19	-8.8*	14*	121*	0.46	93%*	130%*
COc1cccc(C(C)NC(=S)NCc2ccc(Cl)cc2)c1 (configuration not stated)	i	i	-1.8	-20	i	8*	0	0.52	i	i
O=C(Nc1ccncc1)c1cc2ccccc2cc1O	i	i	/	-16	i	i	/	/	/	/
COc1cccc(-c2nc(=S)c3c(o2)CCCC3)c1	i	i	2.6	-2	i	i	/	/	/	/
C/C=C(\C)C(=O)OC1c2c(ccc3ccc(=O)oc23)OC(C)(C)C1OC(C)=O (configuration not stated)	i	i	-2.1	-10	i	i	/	/	/	/
C=CCNc1nc2ccccc2nc1NS(=O)(=O)c1ccc(Cl)cc1	i	i	/	-5	i	6*	50*	0.44	64%*	i
COc1cccc(CNC(=O)CCNC(=O)Cn2ccc3ccccc3c2=O)c1	i	i	-0.13	-17	i	7*	0	0.56	i	i
Cc1sc2ncnc(N3CCCCC3C)c2c1C (configuration not stated)	i	i	-1.8	-14	i	i	/	/	/	/
Cc1ccc(S(=O)(=O)NCCNC(=O)c2ccccc2)cc1	i	i	1.8	1	i	i	/	/	/	/
FC(F)(F)c1cc(-c2ccco2)nc(N2CCN(Cc3ccccc3)CC2)n1	i	i	/	-10	i	8*	82*	0.42	75%*	106%*
